Shown are actives, neighbours in structure and some others; about 2.5% of the full set was active somewhere.
SIAE inh: inhibitors of human sialic acid acetylesterase SIAE. 370,000 tested, 0.69% active. SIAE FP-Rh probe binding, fluorescence polarization. inhibition, % at 9.66 µM. Q9HAT2;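 active means inhibition above a cutoff: mean of compounds within the control limits plus 3 SD of those, cut at about 17% in these data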;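 further: 0% = plate median of compound wells and 100% = probe without SIAE protein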
HTRA1 inhibitor: HTRA1 (human) protease inhibition. Q92743. recombinant HTRA1, FP-rhodamine activity-based probe, fluorescence polarization. 340,000 tested, 0.5% active. inhibition, % at 5.96 µM; in the data active means inhibition above about 36%;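 further: 0% = enzyme with DMSO and 100% = wells lacking enzyme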
PRMT1 inh: blocks human protein arginine methyltransferase 1; Q99873; recombinant PRMT1, activity-based probe fluorescence polarization; inhibition, % at 2.79 µM; 370,000 tested, 1.3% active; AID 652257;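 active means inhibition above about 21% made by adding two undisclosed values, limit read from the data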
Target sequence (Q99873 whole entry, looked up): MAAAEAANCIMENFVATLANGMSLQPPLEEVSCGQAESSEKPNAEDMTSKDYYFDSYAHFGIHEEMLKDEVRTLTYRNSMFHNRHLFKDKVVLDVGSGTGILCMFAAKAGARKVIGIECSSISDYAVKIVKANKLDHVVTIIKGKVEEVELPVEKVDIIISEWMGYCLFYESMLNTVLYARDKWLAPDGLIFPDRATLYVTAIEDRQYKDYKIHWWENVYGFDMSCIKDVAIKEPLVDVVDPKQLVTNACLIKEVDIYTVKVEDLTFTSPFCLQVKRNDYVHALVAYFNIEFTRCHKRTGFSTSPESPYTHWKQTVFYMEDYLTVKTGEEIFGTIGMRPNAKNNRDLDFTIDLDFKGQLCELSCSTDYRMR
TCR-CD3 inh: human TCR-CD3 binding inhibition; 360,000 tested, 0.37% active; inhibition, % at 9.4 µM; AID 651800; TAMRA-labeled TCR probe fluorescence, biochemical; in the data active means inhibition above about 19%;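 further: recombinant mutant TCR 2C K166C tagged with TAMRA read by polarization; 0% = receptor in buffer alone and 100% = receptor with positive control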
mABHD4 FP: inhibits mouse alpha/beta hydrolase domain 4. Q8VD66. purified mABHD4, FP-Rh probe fluorescence polarization. inhibition, % at 8.92 µM. 370,000 tested, 0.54% active. AID 720543;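 active means inhibition exceeding the mean over every tested compound plus 3 SD, cut at about 30% in these data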;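 further: 0% = plate median of compound wells and 100% = S159A mutant with DMSO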
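Test system: mouse ABHD4 enzyme, wild type. Reagent: FP-Rh fluorescent activity-based probe, added after compound pre-incubation. Timing: pre-incubation 45 min, probe exposure 60 min, at 25 °C. Technique: FP readout, ex 525 nm / em 598 nm. Benchmarks: high control S159A mutant with DMSO, low control median of compound wells.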
* hit, by the source's call; nt = no result shown.

SMILES	SIAE inh	HTRA1 inhibitor	PRMT1 inh	TCR-CD3 inh	mABHD4 FP
CN1Cc2nnn(Cc3ccccc3)c2-c2cc(N3CCCCC3)ccc2S1(=O)=O	-8	nt	-2	nt	-6
C=CCN1C(=O)[C@@H](CC(=O)NCc2ccc(OC)c(OC)c2)[C@]2(C(=O)OCC)CCCCC/C=C/12	1	nt	-2	nt	-2
CCC(CC)C(=O)Nc1cccc(C(=O)Nc2ccc(S(=O)(=O)Nc3ccc(C)cc3)cc2)c1	-166	-131	6	24*	-138
O=c1c2cc3cc(Cl)ccc3nc2ncn1Cc1ccc(Oc2ccccc2)cc1	3	nt	-2	nt	5
COc1ccc(S[C@]2(C(=O)N3CCN(c4ncccn4)CC3)CC(=O)N(c3ccc(Cl)cc3)[C@@H]2c2ccc(OC)cc2)cc1	-5	nt	1	nt	4
CCN1C=CC2=C(C#N)C(N)C(C#N)(C#N)C(c3ccccc3C(F)(F)F)C2C1 (stereo unspecified)	6	-2	22*	8	15
CCOC(=O)[C@]12CCCCC/C=C\1N(CCc1ccc(Cl)cc1)C(=O)[C@H]2CC(=O)N1CCN(C(=O)c2ccco2)CC1	6	nt	4	nt	5
CCC(C)NC(=O)[C@@H]1CSC2c3ccccc3C(=O)N21 (stereo partly specified)	-4	0	21*	-5	-2
CC(=O)Nc1cccc(C(=O)/C=C/c2ccc[nH]2)c1	6	4	22*	-9	-3
Nn1c(SCC(=O)Nc2ccccc2-c2ccccc2)nnc1-c1n[nH]c2c1CCC2	1	nt	-2	nt	4
COC(=O)[C@]12C[C@H](CC(=O)NCc3cccs3)C(=O)N(Cc3ccc4c(c3)OCO4)C1=C[C@H](C(C)C)O[C@@H]2C1CC1	-6	nt	-2	nt	-4
CC1(C)C(C(=O)O)N2C(=O)C(NC(=O)Cc3ccccc3)C2S1=O (stereo unspecified)	10	5	23*	1	-1
CN(Cc1ccccc1)S(=O)(=O)c1cccc(C(=O)OCc2cccc([N+](=O)[O-])c2)c1	12	nt	-2	nt	3
COc1ccccc1/C=C/C=N/n1c(-c2ccc(C)cc2)n[nH]c1=S	-3	-19	22*	-8	-13
CN1C(=O)c2cccc3c(S(=O)(=O)NCc4ccco4)ccc1c23	5	-3	22*	-7	3
COC(=O)Cc1c([C@H](C)[C@@H](OC)c2ccccc2Br)nnn1Cc1ccccc1	3	nt	0	4	-1
Cc1ccc(C2=NN=C(NC(=O)CSc3nc(C)cc(C)n3)SC2)cc1	-3	nt	91*	-1	4
CCOC(=O)C1CCN(C(=O)Nc2ccc3nc(-c4ccco4)c(-c4ccco4)nc3c2)CC1	nt	45*	nt	nt	nt
CCOC(=O)c1sc2nc(CC(=O)OC)nc(NCc3ccco3)c2c1C	9	25	22*	0	15
Cc1ccc(-c2nc3sc(C#N)c(N)n3c(=O)c2C#N)cc1	8	-3	81*	3	-6
COC(=O)[C@]12C[C@H](CC(=O)N3CCC(c4ccccc4)CC3)C(=O)N(CCC3=CCCCC3)C1=C[C@H](C(C)C)O[C@@H]2C1CC1	3	nt	1	nt	-2
Cc1ccc(CC(=O)NNC(=O)c2ccncc2)cc1C	0	-2	24*	-9	0
COc1ccc(CCNC(=O)COC(=O)CSc2ccc([N+](=O)[O-])cc2)cc1OC	-3	-2	-2	6	10
O=c1[nH]c(=S)[nH]c2nc(-c3ccccc3)cnc12	3	2	13	0	9
C=CCn1c(COc2ccccc2)nnc1SCC(=O)Nc1ccc(Oc2ccccc2)cc1	-4	nt	0	nt	-13
SMILES	SIAE inh	HTRA1 inhibitor	PRMT1 inh	TCR-CD3 inh	mABHD4 FP
Cc1nc2c(=O)[nH]c(=S)[nH]c2[nH]c1=O	-15	5	24*	5	-1
COC(=O)c1cccc(NC(=O)/C(=C\c2ccco2)NC(=O)c2ccco2)c1	-10	-1	25*	-3	1
CC(C)[C@H](NC(=O)C1CCCC1)C(=O)N1CCC[C@H]1C(=O)NCCc1ccccc1Cl	-6	nt	-3	2	0
COc1ccc(S[C@]2(C(=O)N3CCN(c4ncccn4)CC3)CC(=O)N[C@@H]2c2ccc(OC)cc2)cc1	-4	nt	8	nt	1
CCn1c(SCC(=O)N/N=C/C=C\c2ccco2)nc2ccccc21	14	2	21*	-5	11
COc1ccc(CCN(Cc2cccs2)S(=O)(=O)c2ccc(C)c(C)c2)cc1OC	-5	nt	3	nt	-7
CCCC(=O)OC12CCCN(C1)/C(=C/c1cccc(OC)c1)C2 (stereo unspecified)	0	nt	-5	nt	1
C[C@H](NC(=O)[C@@H]1CSC2c3ccccc3C(=O)N21)C(=O)NCCc1ccc(F)cc1 (stereo partly specified)	-5	5	25*	-2	-5
Nc1ccc(S(=O)(=O)Nc2nccs2)cc1N=Nc1ccccc1[N+](=O)[O-]	5	8	25*	11	15
O=C(CCCCn1c(=O)[nH]c2ccsc2c1=O)NCc1cccnc1	20*	3	-3	-7	-4
O=C(NC1CCCCN(Cc2ccc(Cl)cc2)C1=O)c1cccc([N+](=O)[O-])c1 (stereo unspecified)	0	nt	6	nt	-3
Cc1ccc(C(C[N+](=O)[O-])Sc2ccc(N)cc2)cc1 (stereo unspecified)	3	-10	67*	-9	2
COc1ccc(CCNC(=O)COC(=O)CSc2ccc(C(N)=O)cc2[N+](=O)[O-])cc1OC	1	-3	22*	4	9
Cc1cccc(-c2n[nH]c(=S)n2/N=C/c2ccc(C)o2)c1	1	3	22*	-1	-13
O=C(Oc1ccc(C(=S)N2CCOCC2)cc1Cl)c1ccccc1F	-1	-1	7	-2	-3
O=C(/C=C/c1ccccc1)NC(NC(=S)Nc1ccc(Cl)cc1)C(Cl)(Cl)Cl (stereo unspecified)	-47	-40	-3	26*	-51
Cc1nc2cc3nc(C)sc3cc2s1	2	4	22*	-4	-2
CC(=O)c1c(C)oc2c1cc(NS(=O)(=O)c1ccc(C(=O)O)cc1)c1ccccc12	-8	-12	0	-5	7
CCn1c(=O)n(CC(=O)N2CCN(C(C)=O)CC2)c(=O)c2ccccc21	2	nt	-4	nt	5
Nc1ncnc(N)c1N=Nc1ccccc1	0	0	4	7	0
COC(=O)[C@]12C[C@H](CC(=O)N3CCOCC3)C(=O)N(Cc3ccco3)C1=C[C@H](C(C)C)O[C@@H]2C1CC1	5	nt	-1	nt	1
CS(=O)(=O)N1CCN(c2ccc(NC(=S)NC(=O)c3cccs3)cc2)CC1	3	2	4	1	3
Cc1ccc(NNC(=O)c2ccno2)cc1C	-2	6	23*	-5	-3
